# Reference: ChEMBL document CHEMBL3616437, “Thiazole compounds with activity against Cryptococcus gattii and Cryptococcus neoformans in vitro” (Eur J Med Chem, 2015)
# Key:
# [1] = tested on: Cryptococcus gattii species complex; experiment: Antifungal activity against Cryptococcus gattii 547/OTTI-97-PI-10 after 48 to 72 hrs by broth microdilution method; format: functional, Cryptococcus bacillisporus
# In short: (§1)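 CLSI M27-A3 broth microdilution in RPMI with L-glutamine, buffered to pH 7.0 with 0.165 M MOPS. Colonies grown twice on SDA, 48 h at 35°C. Inoculum set to 70% transmittance at 530 nm, then diluted to 1-5 x10^3 cells/mL. Test agents dissolved in DMSO, serially diluted, tested at 0.1 to 62.5 µM. Plates held at 35°C for 48-72 h. MIC is the lowest concentration giving an optically clear well, read visually against drug-free growth controls.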
# Cryptococcus neoformans [2] = experiment: Antifungal activity against Cryptococcus neoformans ATCC 24067 after 48 to 72 hrs by broth microdilution method; format: functional
# In short: (§2)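 CLSI M27-A3 broth microdilution. Isolates subcultured twice on SDA, 48 h at 35°C. Saline suspension adjusted to 70% transmittance at 530 nm, then diluted to 1-5 x10^3 cells/mL in RPMI with L-glutamine, 0.165 M MOPS, pH 7.0. Compounds in DMSO, tested at […]. 35°C for 48-72 h. MIC read visually as the lowest concentration giving an optically clear well.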
# Cryptococcus neoformans [3] = experiment: Antifungal activity against Cryptococcus neoformans 5396 after 48 to 72 hrs by broth microdilution method; format: functional; in short: as §2
# [4] = Selectivity index, ratio of IC50 for African green monkey Vero cells to MIC for Cryptococcus neoformans ATCC 24067; format: toxicity, cell-based
# [5] = tested on: Cryptococcus gattii species complex; experiment: Antifungal activity against Cryptococcus gattii 23/10993 after 48 to 72 hrs by broth microdilution method; format: functional, Cryptococcus bacillisporus; in short: as §1
# Cryptococcus neoformans [6] = experiment: Antifungal activity against Cryptococcus neoformans F10 after 48 to 72 hrs by broth microdilution method; format: functional; in short: as §2
# Cryptococcus neoformans [7] = experiment: Antifungal activity against Cryptococcus neoformans ATCC 28957 after 48 to 72 hrs by broth microdilution method; format: functional; in short: as §2
# [8] = Cytotoxicity against C57BL/6 mouse peritoneal macrophages assessed as cell viability measured after 48 hrs by MTT assay; format: cell-based; conditions: C57BL/6, Peritoneal macrophage cell
# In short: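 Thioglycollate-elicited peritoneal macrophages from male C57BL/6 mice, 6–8 weeks old, in RPMI with 10% FBS. Seeded 1 x 10^5 cells/well, pre-incubated 24 h at 37°C. Exposed 48 h at 37°C, 5% CO2, to eight nonserial dilutions from 100 to 0.0128 µM, with 0.5% DMSO control. MTT read-out, % inhibition versus DMSO control. IC50 reported as median with 95% CI. Triplicate, two independent experiments.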
# [9] = tested on: Cryptococcus gattii species complex; experiment: Antifungal activity against Cryptococcus gattii L27/01 after 48 to 72 hrs by broth microdilution method; format: functional, Cryptococcus bacillisporus; in short: as §1
# Cryptococcus neoformans [10] = experiment: Antifungal activity against Cryptococcus neoformans WP after 48 to 72 hrs by broth microdilution method; format: functional; in short: as §2
# Cryptococcus neoformans [11] = experiment: Antifungal activity against Cryptococcus neoformans LMM820 after 48 to 72 hrs by broth microdilution method; format: functional; in short: as §2
# Cryptococcus neoformans [12] = experiment: Antifungal activity against Cryptococcus neoformans VM-MCMMPI after 48 to 72 hrs by broth microdilution method; format: functional; in short: as §2
# Vero = experiment: Cytotoxicity against African green monkey Vero cells assessed as cell viability measured after 48 hrs by MTT assay; format: cell-based; conditions: Chlorocebus sabaeus
# In short: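 VERO cells in D-MEM with 5% FBS, used up to 20 passages. Seeded 1 x 10^4 cells/well, pre-incubated 24 h at 37°C. Exposed 48 h at 37°C, 5% CO2, to eight nonserial dilutions from 100 to 0.0128 µM, with 0.5% DMSO control. MTT reduction read-out, corrected for background and blank. IC50 reported as median with 95% CI. Triplicate, two independent experiments.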
# [13] = tested on: Cryptococcus gattii species complex; experiment: Antifungal activity against Cryptococcus gattii LMM818 after 48 to 72 hrs by broth microdilution method; format: functional, Cryptococcus bacillisporus; in short: as §1
# [14] = Selectivity index, ratio of IC50 for C57BL/6 mouse peritoneal macrophages to MIC for Cryptococcus neoformans ATCC 24067
# In short: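 SI = IC50/MIC. Thioglycollate-elicited peritoneal macrophages from C57BL/6 mice are seeded at 1 x 10^5/well. They are exposed for 48 h at 37°C to eight concentrations from 100 to 0.0128 µM. Viability read by MTT versus 0.5% DMSO control, triplicate in two experiments.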
# [15] = tested on: Cryptococcus gattii species complex; experiment: Antifungal activity against Cryptococcus gattii 135L/03 after 48 to 72 hrs by broth microdilution method; format: functional, Cryptococcus bacillisporus; in short: as §1
# Cryptococcus neoformans [16] = experiment: Antifungal activity against Cryptococcus neoformans 28JF after 48 to 72 hrs by broth microdilution method; format: functional; in short: as §2
# [17] = tested on: Cryptococcus gattii species complex; experiment: Antifungal activity against Cryptococcus gattii 196L/03 after 48 to 72 hrs by broth microdilution method; format: functional, Cryptococcus bacillisporus; in short: as §1
# Cryptococcus neoformans [18] = experiment: Antifungal activity against Cryptococcus neoformans 96806 after 48 to 72 hrs by broth microdilution method; format: functional; in short: as §2
# [19] = tested on: Cryptococcus gattii species complex; experiment: Antifungal activity against Cryptococcus gattii L28/02 after 48 to 72 hrs by broth microdilution method; format: functional, Cryptococcus bacillisporus; in short: as §1
# [20] = tested on: Cryptococcus gattii species complex; experiment: Antifungal activity against Cryptococcus gattii L24/01 after 48 to 72 hrs by broth microdilution method; format: functional, Cryptococcus bacillisporus; in short: as §1
# [21] = tested on: Cryptococcus gattii species complex; experiment: Antifungal activity against Cryptococcus gattii ICB181 after 48 to 72 hrs by broth microdilution method; format: functional, Cryptococcus bacillisporus; in short: as §1
# Cryptococcus neoformans [22] = experiment: Antifungal activity against Cryptococcus neoformans 27JF after 48 to 72 hrs by broth microdilution method; format: functional; in short: as §2
# [23] = tested on: Cryptococcus gattii species complex; experiment: Antifungal activity against Cryptococcus gattii 1913ER after 48 to 72 hrs by broth microdilution method; format: functional, Cryptococcus bacillisporus; in short: as §1
# [24] = tested on: Cryptococcus bacillisporus; experiment: Antifungal activity against Cryptococcus gattii ATCC 32608 after 48 to 72 hrs by broth microdilution method; format: functional; in short: as §1
# Cryptococcus neoformans [25] = experiment: Antifungal activity against Cryptococcus neoformans CN31 after 48 to 72 hrs by broth microdilution method; format: functional; in short: as §2
# Cryptococcus neoformans [26] = experiment: Antifungal activity against Cryptococcus neoformans ATCC 62066 after 48 to 72 hrs by broth microdilution method; format: functional
smiles,measurement,setting,value
C[C@@H]1[C@H](O)[C@@H](C)/C=C/C=C/C=C/C=C/C=C/C=C/C=C/[C@H](O[C@@H]2O[C@H](C)[C@@H](O)[C@H](N)[C@@H]2O)C[C@@H]2O[C@](O)(C[C@@H](O)C[C@@H](O)[C@H](O)CC[C@@H](O)C[C@@H](O)CC(=O)O[C@H]1C)C[C@H](O)[C@H]2C(=O)O [AMPHOTERICIN B],MFC,[1],0.1 µM
same,MIC,[1],0.04 µM
same,MIC,Cryptococcus neoformans [2],0.09 µM
same,MFC,Cryptococcus neoformans [3],0.11 µM
same,MIC,Cryptococcus neoformans [3],0.06 µM
same,selectivity ratio,[4],206
same,MFC,[5],0.1 µM
same,MIC,[5],0.08 µM
same,MFC,Cryptococcus neoformans [6],0.11 µM
same,MIC,Cryptococcus neoformans [6],0.06 µM
same,MFC,Cryptococcus neoformans [7],0.22 µM
same,MIC,Cryptococcus neoformans [7],0.04 µM
same,IC50,[8],53.4 µM
same,MFC,[9],0.1 µM
same,MIC,[9],0.08 µM
same,MFC,Cryptococcus neoformans [10],0.22 µM
same,MIC,Cryptococcus neoformans [10],0.09 µM
same,MFC,Cryptococcus neoformans [11],0.22 µM
same,MIC,Cryptococcus neoformans [11],0.06 µM
same,MFC,Cryptococcus neoformans [12],0.22 µM
same,MIC,Cryptococcus neoformans [12],0.07 µM
same,IC50,Vero,> 100 µM
same,MFC,[13],0.2 µM
same,MIC,[13],0.14 µM
same,Ratio,[14],109.81
same,MFC,[15],0.5 µM
same,MIC,[15],0.14 µM
same,MFC,Cryptococcus neoformans [16],0.22 µM
same,MIC,Cryptococcus neoformans [16],0.11 µM
same,MFC,[17],0.2 µM
same,MIC,[17],0.04 µM
same,MFC,Cryptococcus neoformans [18],0.45 µM
same,MIC,Cryptococcus neoformans [18],0.09 µM
same,MFC,[19],0.1 µM
same,MIC,[19],0.08 µM
same,MFC,[20],0.1 µM
same,MIC,[20],0.04 µM
same,MFC,[21],0.9 µM
same,MIC,[21],0.12 µM
same,MFC,Cryptococcus neoformans [22],0.45 µM
same,MIC,Cryptococcus neoformans [22],0.07 µM
same,MFC,[23],0.1 µM
same,MIC,[23],0.08 µM
same,MFC,[24],0.9 µM
same,MIC,[24],0.14 µM
same,MFC,Cryptococcus neoformans [25],0.45 µM
same,MIC,Cryptococcus neoformans [25],0.08 µM
same,MFC,Cryptococcus neoformans [26],0.22 µM
same,MIC,Cryptococcus neoformans [26],0.03 µM
